Data reported in ChEMBL document CHEMBL1154100, “Tetrahydroisoquinolines as dopaminergic ligands: 1-Butyl-7-chloro-6-hydroxy-tetrahydroisoquinoline, a new compound with antidepressant-like activity in mice” (Bioorg Med Chem, 2009).
Calls of active or inactive are those of the source. No cut-off for these calls is given here.

Columns and labels:
Mus musculus = test: Antidepressant-like activity in NMRI mouse assessed as reduction in immobility time at 16 mg/kg, ip by forced swimming test relative to control; format: functional; design: scale not given: the % may be the effect or the level left; conditions: route intraperitoneal
How it was run: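 Naive male NMRI mice (25–30 g) were used in randomized groups of n = 10 and tested in the dark phase. Injections (10 mL/kg) were given 30 min before testing, and saline was the vehicle. Each animal, not pre-tested, swam for 6 min in a cylinder 12 cm wide holding 13 cm of water at 23–24 °C. Immobility was scored over the last 4 min, and groups were compared with ANOVA and Fisher PLSD.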

D(1A) dopamine receptor = D(1A) dopamine receptor (Rattus norvegicus, UniProt P18901); test: Displacement of [3H]SCH23390 from dopamine D1 receptor in Wistar rat striatal membrane by liquid scintillation counting; format: cell membranes, Striatum
D(1A) dopamine receptor, sequence (P18901 whole entry): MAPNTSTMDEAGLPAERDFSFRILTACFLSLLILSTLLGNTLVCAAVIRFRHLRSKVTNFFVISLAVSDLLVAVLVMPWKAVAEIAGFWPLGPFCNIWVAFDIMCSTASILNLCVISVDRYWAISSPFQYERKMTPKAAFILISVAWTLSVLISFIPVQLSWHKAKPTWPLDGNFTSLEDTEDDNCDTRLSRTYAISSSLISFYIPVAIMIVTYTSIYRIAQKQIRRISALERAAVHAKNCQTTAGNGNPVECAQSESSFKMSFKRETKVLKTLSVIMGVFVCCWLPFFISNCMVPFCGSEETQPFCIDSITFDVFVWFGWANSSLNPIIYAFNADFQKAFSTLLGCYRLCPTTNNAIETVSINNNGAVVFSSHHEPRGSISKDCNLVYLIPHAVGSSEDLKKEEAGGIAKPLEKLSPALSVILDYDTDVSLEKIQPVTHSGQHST
How it was run: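 Female Wistar rat striatum homogenized in 50 mM Tris-HCl pH 7.4, then washed twice at 49,000g. Membranes were resuspended in Tris-ions buffer (NaCl, CaCl2, KCl, MgCl2, 0.1% ascorbate). [3H]-SCH23390 displacement was read by filtration and scintillation counting. Ki was derived using KD 0.36 nM; 3–6 independent runs in duplicate, mean SEM.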

D(2) dopamine receptor = D(2) dopamine receptor (Rattus norvegicus, UniProt P61169); test: Displacement of [3H]raclopride from dopamine D2 receptor in Wistar rat striatal membrane by liquid scintillation counting; format: cell membranes, Striatum
D(2) dopamine receptor, sequence (P61169 whole entry): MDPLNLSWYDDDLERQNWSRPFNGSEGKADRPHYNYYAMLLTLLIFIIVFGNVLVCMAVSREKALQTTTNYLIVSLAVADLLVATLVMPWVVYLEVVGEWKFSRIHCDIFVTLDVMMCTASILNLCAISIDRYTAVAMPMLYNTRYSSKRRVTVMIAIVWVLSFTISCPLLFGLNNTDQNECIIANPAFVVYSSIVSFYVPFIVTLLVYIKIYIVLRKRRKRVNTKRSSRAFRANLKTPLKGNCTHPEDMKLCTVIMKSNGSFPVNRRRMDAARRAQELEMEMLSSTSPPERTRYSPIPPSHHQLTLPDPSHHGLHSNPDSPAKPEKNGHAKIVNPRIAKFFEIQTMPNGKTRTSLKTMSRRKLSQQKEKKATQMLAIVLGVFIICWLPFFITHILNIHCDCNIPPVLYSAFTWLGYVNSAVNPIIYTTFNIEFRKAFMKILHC
How it was run: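 Striata from female Wistar rats (200–220 g) were homogenized in 50 mM Tris-HCl (pH 7.4) and centrifuged twice at 49,000g for 15 min at 4 °C. Membranes were resuspended in Tris buffer containing 120 mM NaCl, 2 mM CaCl₂, 5 mM KCl, 1 mM MgCl₂ and 0.1% ascorbic acid (pH 7.4). Samples were filtered, washed with cold buffer and counted by scintillation. Ki was derived using a [³H]raclopride KD of 1,25 nM, from 3–6 determinations run in duplicate.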

Rattus norvegicus = species: Rattus norvegicus; test: Selectivity for Wistar rat dopamine D2 receptor over Wistar rat dopamine D1 receptor
[1] = target: Sodium-dependent dopamine transporter (Rattus norvegicus) (UniProt P23977); test: Inhibition of DAT in Wistar rat striatal synaptosomes at 100 uM by [3H]dopamine uptake assay; format: subcellular; conditions: Brain
Sodium-dependent dopamine transporter (Rattus norvegicus), sequence (P23977 whole entry): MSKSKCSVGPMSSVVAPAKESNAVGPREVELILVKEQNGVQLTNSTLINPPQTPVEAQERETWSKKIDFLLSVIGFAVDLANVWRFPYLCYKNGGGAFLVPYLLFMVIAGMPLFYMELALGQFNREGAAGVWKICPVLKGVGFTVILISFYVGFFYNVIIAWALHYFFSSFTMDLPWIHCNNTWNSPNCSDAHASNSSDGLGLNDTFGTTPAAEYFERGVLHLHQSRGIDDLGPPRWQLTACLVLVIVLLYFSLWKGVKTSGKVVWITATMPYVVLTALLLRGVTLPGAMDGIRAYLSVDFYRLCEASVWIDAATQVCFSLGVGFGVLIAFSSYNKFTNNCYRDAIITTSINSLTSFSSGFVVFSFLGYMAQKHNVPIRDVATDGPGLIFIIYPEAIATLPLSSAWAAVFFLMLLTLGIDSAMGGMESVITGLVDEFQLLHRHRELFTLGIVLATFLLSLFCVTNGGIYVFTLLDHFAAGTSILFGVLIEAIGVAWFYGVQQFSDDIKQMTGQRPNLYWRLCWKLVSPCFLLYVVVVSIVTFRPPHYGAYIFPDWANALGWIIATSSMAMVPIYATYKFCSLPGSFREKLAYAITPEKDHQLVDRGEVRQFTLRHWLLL
How it was run: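 Synaptosomes were prepared from female Wistar rat striatum at 0–4 °C. Tissue was homogenized in 0.32 M sucrose, spun twice at 1000g for 10 min, and the pooled supernatants were spun at 16,000g for 30 min. The pellet was taken up in Krebs medium (pH 7.6, with glucose). Samples were preincubated for 10 min at 37 °C with pargyline, then given 0.5 nM final [³H]dopamine for 10 min. Uptake was stopped by ice-cold dilution and rapid fiberglass filtration.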

For `CN(C)CCCN1c2ccccc2CCc2ccccc21` [IMIPRAMINE], the Activity (Mus musculus) was 32%.

With `Oc1cc2c(cc1Cl)CCNC2Cc1ccccc1` (stereo not given) the Ki (D(1A) dopamine receptor) was 326 nM, the Ki (D(2) dopamine receptor; read-out: Ki) was 71 nM and the Ki (D(2) dopamine receptor; read-out: pKi (converted)) was 66.4 nM. The fold change (FC) (Rattus norvegicus) was 4.8 and the Activity [1] was “inactive”.

`COc1cc2c(cc1Cl)CCNC2c1ccccc1` (stereo not given) showed a Ki (D(1A) dopamine receptor) of 6000 nM, a Ki (D(2) dopamine receptor; read-out: pKi (converted)) of 6140 nM and a fold change (FC) (Rattus norvegicus) of 1.2. The Activity [1] was “inactive”.

In the case of `COc1cc2c(cc1Cl)CCN(C)C2c1ccccc1` (stereo not given), the Ki (D(1A) dopamine receptor) is reported as 815 nM, the Ki (D(2) dopamine receptor; read-out: pKi (converted)) is reported as 2140 nM and the fold change (FC) (Rattus norvegicus) is reported as 0.3. The Activity [1] was “inactive”.

`CN1CCc2cc(Cl)c(O)cc2C1Cc1ccccc1` (stereo not given) was tested, and the Ki (D(1A) dopamine receptor) was 111 nM, the Ki (D(2) dopamine receptor; read-out: pKi (converted)) was 207 nM and the fold change (FC) (Rattus norvegicus) was 0.6. The Activity [1] was “inactive”.

`CCCCC1NCCc2cc(Cl)c(O)cc21` (stereo not given) showed a Ki (D(1A) dopamine receptor) of 1210 nM, a Ki (D(2) dopamine receptor; read-out: Ki) of 91 nM and a fold change (FC) (Rattus norvegicus) of 17. For the same compound, the Activity [1] was “inactive”.

`CN1CCc2cc(Cl)c(O)cc2C1c1ccccc1` (stereo not given) was tested, and the Ki (D(1A) dopamine receptor) was 40.3 nM, the Ki (D(2) dopamine receptor; read-out: pKi (converted)) was 504 nM and the fold change (FC) (Rattus norvegicus) was 0.07. For the same compound, the Activity [1] was “inactive”.

Work on `COc1cc2c(cc1Cl)CCNC2Cc1ccccc1` (stereo not given) yielded a Ki (D(1A) dopamine receptor) of 2360 nM, a Ki (D(2) dopamine receptor; read-out: pKi (converted)) of 968 nM and a fold change (FC) (Rattus norvegicus) of 5. For the same compound, the Activity [1] was “inactive”.
